Measured values taken from ChEMBL document CHEMBL4831478, “Bispecific Estrogen Receptor α Degraders Incorporating Novel Binders Identified Using DNA-Encoded Chemical Library Screening” (J Med Chem, 2021).
Calls of active or inactive are those of the source. The rule behind the calls is not given here.

How the values were obtained:
Estrogen receptor [1] = molecular target: T1, Estrogen receptor (Homo sapiens, UniProt P03372); experiment: Induction of ERalpha degradation in human MCF7 cells assessed as decrease in ERalpha protein expression incubated for 24 hrs by Western blot analysis; type: cell-based
T1 sequence (P03372 whole entry): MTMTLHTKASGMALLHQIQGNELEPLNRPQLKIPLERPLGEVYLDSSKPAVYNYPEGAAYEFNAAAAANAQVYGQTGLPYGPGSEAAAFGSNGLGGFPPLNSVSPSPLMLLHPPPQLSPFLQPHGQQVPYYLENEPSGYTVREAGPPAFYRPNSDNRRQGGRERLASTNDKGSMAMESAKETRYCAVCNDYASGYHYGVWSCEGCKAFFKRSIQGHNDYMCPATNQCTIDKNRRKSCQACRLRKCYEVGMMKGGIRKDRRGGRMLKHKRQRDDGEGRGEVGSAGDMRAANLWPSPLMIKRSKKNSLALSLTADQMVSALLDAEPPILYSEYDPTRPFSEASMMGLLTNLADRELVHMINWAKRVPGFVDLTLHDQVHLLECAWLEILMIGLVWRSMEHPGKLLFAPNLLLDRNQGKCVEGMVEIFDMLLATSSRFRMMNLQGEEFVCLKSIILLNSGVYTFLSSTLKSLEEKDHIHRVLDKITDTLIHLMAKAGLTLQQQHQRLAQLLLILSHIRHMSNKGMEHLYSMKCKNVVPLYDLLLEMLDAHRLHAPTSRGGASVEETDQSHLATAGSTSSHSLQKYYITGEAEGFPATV

ZR-75-1 = experiment: Antiproliferative activity against human ZR-75-1 cells assessed as growth inhibition incubated for 7 days by CellTiter-Glo assay; type: functional; settings: ZR-75-1, 168 h, time 7 day
How it was run: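 Breast lines from ATCC, maintained in ATCC-specified media, treated with increasing compound doses in full-serum (complete) media for 7 days. Relative cell number measured by CellTiter-Glo ATP read-out.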

Estrogen receptor [2] = molecular target: Estrogen receptor (Homo sapiens, UniProt P03372, S463P); experiment: Binding affinity to ERalpha S463P mutant (unknown origin) expressed in Escherichia coli preincubated for 15 mins followed by ligand addition and measured after 1 hr by fluorescent polarization assay
Estrogen receptor (Homo sapiens, UniProt P03372, S463P), sequence (P03372 whole entry S463P, the tested form may be a part): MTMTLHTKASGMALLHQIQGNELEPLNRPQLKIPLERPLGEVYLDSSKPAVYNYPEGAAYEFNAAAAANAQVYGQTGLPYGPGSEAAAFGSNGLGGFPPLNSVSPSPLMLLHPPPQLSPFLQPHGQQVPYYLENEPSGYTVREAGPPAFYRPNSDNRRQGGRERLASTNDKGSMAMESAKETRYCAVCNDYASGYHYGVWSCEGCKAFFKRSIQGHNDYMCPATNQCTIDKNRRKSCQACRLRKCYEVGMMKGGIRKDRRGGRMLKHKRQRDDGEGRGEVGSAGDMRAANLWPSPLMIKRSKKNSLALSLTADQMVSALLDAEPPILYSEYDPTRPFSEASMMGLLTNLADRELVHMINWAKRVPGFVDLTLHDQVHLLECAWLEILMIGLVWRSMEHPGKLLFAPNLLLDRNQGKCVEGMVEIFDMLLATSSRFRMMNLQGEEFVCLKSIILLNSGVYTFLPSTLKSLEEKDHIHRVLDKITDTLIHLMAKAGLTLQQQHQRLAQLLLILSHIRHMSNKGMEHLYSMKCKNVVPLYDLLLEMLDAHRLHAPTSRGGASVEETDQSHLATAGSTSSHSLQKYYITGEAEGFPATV
How it was run: (§1)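 ERα LBD (aa 307–554), WT or D538G, S463P, Y537S, with N-terminal Avi-Tev-His tag, expressed in E. coli T7 Express (20 °C, 12 h, IPTG). Purified by Ni-NTA then size exclusion. Compound preincubated with protein 15 min, fluorescent ligand added, 1 h at room temperature. FP read ex 485/em 535 nm; duplicate runs averaged.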

Homo sapiens = organism: Homo sapiens; experiment: Selectivity index, ratio of DC50 for induction of ERalpha degradation in human MCF7 cells in presence of VHL298 to DC50 for induction of ERalpha degradation in human MCF7 cells; type: cell-based
How it was run: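 MCF7 cells were treated with a PROTAC dose series, alone or co-treated with the VHL ligand VHL298 (5 μM), for 48 h in total before collection. ERα degradation DC50 was determined under both conditions and the two values compared as a ratio.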

[3] = Half life in CD1 mouse at 0.3 mg/kg, iv administered as cassette dosing […]; type: ADME, organism-based; settings: in vivo
[4] = Toxicity in CD1 mouse xenografted with human MCF7 cells assessed as change in body weight at 10 mg/kg, sc administered once daily for 28 days; type: organism-based; settings: in vivo, 672 h, time 28 day
How it was run: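 Mice implanted with 17β-estradiol pellets (0.18 mg) 2 days before sc right-flank inoculation of 10×10^6 MCF-7 cells in PBS/Matrigel (50:50). Randomized at mean tumor 165 mm³, 8 per group. Dosed 10 mg/kg sc qd; fulvestrant reference 3 mg/mouse sc weekly. Caliper measurements twice weekly, V = 0.5a×b². TGI from medians. Body weight recorded before each dosing.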

[5] = Bioavailability in CD1 mouse at 10 mg/kg, sc administered as single dose […]; type: ADME, organism-based; settings: in vivo
[6] = Plasma protein binding in human; type: ADME, cell-free; settings: read-out: PPB
[7] = Apparent permeability of compound across apical to basolateral side in MDCK cells; type: ADME, cell-based, Canis lupus familiaris; settings: dog
Mus musculus = experiment: Induction of ERalpha degradation in CD1 mouse xenografted with human MCF7 cells assessed as reduction in ERalpha level at 10 mg/kg, sc measured after 3 days by Western blotting analysis; type: functional, organism-based; settings: time 3.0 day
[8] = Clearance in CD1 mouse at 0.3 mg/kg, iv administered as cassette dosing […]; type: ADME, organism-based; settings: in vivo
Estrogen receptor [9] = molecular target: T1, Estrogen receptor; experiment: (§2) Antagonist activity at ERalpha in human MCF7 cells assessed as reduction in PGR gene expression incubated for 24 hrs by qPCR analysis; type: cell-based
How it was run: (§3)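 MCF7 cells in complete media, incubated 72 h, then dosed in a 6-point series (0.5% DMSO final) for 24 h at 37 °C. RNA extracted, cDNA made, TaqMan qPCR for progesterone receptor normalized to TBP. Comparative CT (ΔΔCT) used for dose-response curves.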

[10] = molecular target: T2, Estrogen receptor (Homo sapiens) (UniProt P03372); experiment: as §2; type: cell-based; settings: filed as antagonist; how it was run: as §3
T2 sequence (whole entry): T1 sequence (P03372 whole entry)

[11] = Microsomal stability in mouse liver microsomes assessed as intrinsic clearance measured upto 60 mins; type: ADME, Microsome; settings: read-out: CLH
How it was run: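 Compounds at 2 μM final incubated with pooled human or male mouse liver microsomes. Percent remaining measured at 0, 15, 30, 45 and 60 min and used to calculate in vitro half-life.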

Estrogen receptor [12] = molecular target: Estrogen receptor (Homo sapiens, UniProt P03372, Y537S); experiment: Binding affinity to ERalpha Y537S mutant (unknown origin) expressed in Escherichia coli preincubated for 15 mins followed by ligand addition and measured after 1 hr by fluorescent polarization assay; how it was run: as §1
Estrogen receptor (Homo sapiens, UniProt P03372, Y537S), sequence (P03372 whole entry Y537S): as the sequence (P03372 whole entry S463P, the tested form may be a part) above, with P463S, Y537S counted along it

Estrogen receptor [13] = molecular target: Estrogen receptor (Homo sapiens, UniProt P03372, D538G); experiment: Binding affinity to ERalpha D538G mutant (unknown origin) expressed in Escherichia coli preincubated for 15 mins followed by ligand addition and measured after 1 hr by fluorescent polarization assay; how it was run: as §1
Estrogen receptor (Homo sapiens, UniProt P03372, D538G), sequence (P03372 whole entry D538G): as the sequence (P03372 whole entry S463P, the tested form may be a part) above, with P463S, D538G counted along it

## Cc1ncsc1-c1ccc([C@@H](C)NC(=O)[C@@H]2C[C@@H](O)CN2C(=O)[C@H](NC(=O)COCCOCc2cn(CCOc3ccc(N(Cc4cccc(O)c4Cl)CC4(c5ccccc5F)CCCC4)cc3)nn2)C(C)(C)C)cc1
Estrogen receptor [1]
  DC50: 4.5 nM
ZR-75-1
  GI50: 40.9 nM
Estrogen receptor [2]
  IC50: 203 nM
Homo sapiens
  Selectivity Index: 8
[3]
  half-life: 8.7 h
[4]
  Activity: Non-Toxic
[5]
  bioavailability: > 100%
[6]
  fraction unbound: < 0.004
[7]
  Papp A→B: < 0.1 ×10⁻⁶ cm/s
Mus musculus
  Activity: Active
[8]
  clearance: 23 mL/min/kg
Estrogen receptor [9]
  EC50: 27 nM
[10]
  Activity: Dose-Dependent Effect
[11]
  microsomal CLint: 249 µL/min/mg
Estrogen receptor [12]
  IC50: 419 nM
Estrogen receptor [13]
  IC50: 517 nM
